This is a sample that favours compounds with a hit; in the whole collection about 1.2% have one here.
IDE cell activ: IDE (human) activation, cell-based; HEK cells, FAbeta-B cleavage, fluorescence polarization; 0% vehicle, 100% cell-free pure enzyme wells; activation, % at 5.96 µM; hit rate 0.073% among 340,000; AID 493087;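 active means activation above the mean of all tested compounds plus 3 SD, set per screening campaign, cut at about 17% in these data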
ASAP1 inh: ASAP1 ArfGAP inhibition | Q9ULH1 | ASAP1-stimulated ARF1 GTP hydrolysis, GDP FP detection | inhibition, % at 16.5 µM | hit rate 0.19% among 360,000 | AID 624377; in the data active means inhibition above about 25%;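 further: 0% = vehicle with enzyme and substrate and 100% = no enzyme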
PREPL inh: human PREPL enzyme inhibition. inhibition, % at 5.96 µM. hit rate 0.68% among 320,000. AID 2751. recombinant PREPL, fluorescence polarization activity-based probe; in the data active means inhibition above about 43%;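 further: 0% = enzyme with DMSO and 100% = wells lacking enzyme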
Target sequence (Q4J6C6 whole entry, looked up): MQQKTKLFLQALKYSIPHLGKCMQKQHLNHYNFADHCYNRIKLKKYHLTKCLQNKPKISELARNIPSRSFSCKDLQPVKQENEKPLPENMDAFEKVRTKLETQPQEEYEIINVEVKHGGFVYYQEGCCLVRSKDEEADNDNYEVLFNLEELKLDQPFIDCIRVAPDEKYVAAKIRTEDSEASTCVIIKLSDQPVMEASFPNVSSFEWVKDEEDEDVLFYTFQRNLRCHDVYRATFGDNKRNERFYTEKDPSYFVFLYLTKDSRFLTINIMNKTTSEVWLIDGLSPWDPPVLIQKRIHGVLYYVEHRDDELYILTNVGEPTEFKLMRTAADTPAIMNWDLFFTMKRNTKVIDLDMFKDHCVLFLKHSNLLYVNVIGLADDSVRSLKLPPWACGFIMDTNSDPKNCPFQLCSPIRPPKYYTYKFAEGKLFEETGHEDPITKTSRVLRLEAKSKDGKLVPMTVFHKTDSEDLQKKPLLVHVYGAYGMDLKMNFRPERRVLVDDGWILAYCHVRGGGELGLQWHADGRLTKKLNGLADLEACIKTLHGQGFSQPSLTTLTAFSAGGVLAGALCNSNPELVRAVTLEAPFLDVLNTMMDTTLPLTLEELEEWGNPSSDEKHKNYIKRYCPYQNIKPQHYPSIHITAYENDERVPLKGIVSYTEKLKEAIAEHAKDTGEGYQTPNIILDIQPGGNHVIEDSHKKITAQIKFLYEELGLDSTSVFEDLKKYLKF
ARFGAP1 inhibitor: inhibits rat ARF GTPase activating protein 1 | Q62848 | Arfgap1-stimulated ARF1 GTP hydrolysis, GDP FP detection | inhibition, % at 16.5 µM | hit rate 0.26% among 360,000 | AID 651572;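 active means inhibition above a per-plate limit, mean inhibition of low control wells plus 3 SD, cut at about 25% in these data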;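 further: 0% = DMSO wells with enzyme and 100% = wells lacking Arfgap1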
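Repeats: one replicate per compound; assay system: rat Arfgap1 catalytic domain, aa 1-136; times: enzyme reaction 120 min at 25 °C after 20 min preincubation; detection: FP of antibody-bound GDP Alexa 633 tracer, ex 620/em 688 nm; benchmarks: high control wells lacking Arfgap1, low control full reaction with DMSO; reagent: human ARF1(Δ1-17)-GTP substrate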
IDE cell inh: inhibits human insulin-degrading enzyme in HEK cells. FAbetaB cleavage, fluorescence polarization. AID 434962. inhibition, % at 5.59 µM. hit rate 0.41% among 320,000;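 active means percent inhibition above the average of all tested compounds plus 3 SD, set per screening campaign, cut at about 16% in these data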;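 further: IDE supplied by intact live HEK cells; FP after avidin binding of uncleaved biotin substrate so inhibition keeps polarization high; 0% = DMSO wells and 100% = 60 µM reference IDE inhibitor Ii1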
IDE inh confirm: cellular human IDE inhibition, confirmation; shares compounds with IDE cell inh; HEK cells, FAbetaB cleavage, fluorescence polarization; inhibition, % at 5.59 µM; hit rate 51% among 1,200; AID 435028;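 active means mean inhibition across triplicate wells above the cutoff set by the earlier primary insulin-degrading enzyme screen, cut at about 16% in these data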;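 further: 0% = DMSO wells and 100% = 60 µM reference IDE inhibitor Ii1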
HEK293 tox: kills HEK cells in IDE inhibitor counter-screen. shares compounds with IDE cell inh. HEK293 cytotoxicity, ATP luminescence. inhibition, % at 5.59 µM. hit rate 28% among 1,200; in the data active means inhibition above about 22%;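 further: 0% = vehicle wells and 100% = reference cytotoxic drug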
ASAP1 GAP conf: ASAP1 inhibition confirmed; ASAP1-stimulated Arf1 GTPase, GDP fluorescence polarization; inhibition, % at 16.5 µM; AID 624431; hit rate 37% among 620; shares compounds with ASAP1 inh;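 active means mean inhibition over triplicates exceeds the hit threshold derived for the earlier primary screening run, cut at about 25% in these data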
ARFGAP1 inh conf: confirmation of rat ARFGAP1 inhibitors | ARFGAP1-stimulated ARF1 GTP hydrolysis, GDP tracer FP | shares compounds with ARFGAP1 inhibitor | inhibition, % at 16.5 µM | AID 651608 | hit rate 30% among 890;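 active means average inhibition over triplicates above the hit cutoff set in the earlier primary screen, cut at about 25% in these data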;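 further: 0% = Arfgap1 plus ARF1-GTP with DMSO and 100% = wells lacking Arfgap1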
* = called active by the depositor; . = not tested or not shown.

SMILES	IDE cell activ	ASAP1 inh	PREPL inh	ARFGAP1 inhibitor	IDE cell inh	ASAP1 GAP conf	others
COC(=O)C1=C(C)N(Cc2ccccc2)C(=NCc2ccc(OC)cc2)N[C@H]1c1cccc(F)c1	5.4	16.7	-22.2	10.2	3.4	.
COC(=O)C1=C(C)N(Cc2ccccc2C(F)(F)F)C(=NCc2ccc3c(c2)OCO3)NC1c1ccc(Cl)cc1 (configuration not stated)	.	7.8	.	2.6	.	.
COC(=O)C1(C(=O)OC)c2ccccc2N(S(=O)(=O)c2ccc(C)cc2)C1CC(=O)c1ccccc1 (configuration not stated)	.	7.6	.	-7.5	.	.
C[C@@H]1CN([C@@H](C)CO)C(=O)CCCn2cc(nn2)CO[C@H]1CN(C)C(=O)C1CCCCC1	.	3.7	.	-3.4	.	.
Cc1sc2ncnc(N3CCC(C(=O)N(C)CC(=O)Nc4ccc(Cl)c(C(F)(F)F)c4)CC3)c2c1C	-6.1	-1.6	16.7	-0.3	9.9	.
Cc1cc(=O)[nH]c2cc(O)ccc12	3.5	8.9	10.0	-2.2	6.2	.
Cc1ccc(NC(=O)C(OC(=O)c2ccccc2Cl)c2ccccc2)cc1Cl (configuration not stated)	3.1	7.5	-9.4	5.4	-5.4	.
O=C(NNC(=S)Nc1ccc(Cl)c(Cl)c1)c1ccccn1	-4.8	-4.5	6.4	25.8*	-4.1	.	ARFGAP1 inh conf=-0.6
Cc1ccc2nc(Nc3nc(CSc4nc5ccccc5s4)cc(=O)[nH]3)nc(C)c2c1	-5.2	-2.0	-13.9	24.8*	6.0	.	ARFGAP1 inh conf=-3.8
CCCCC(=O)N1CCN(c2nc(-c3ccc(F)cc3)cs2)CC1	-5.7	-22.2	.	3.5	.	.
O=C(O)c1ccccc1NS(=O)(=O)c1ccc(N/N=C/c2ccc(O)c(O)c2)c([N+](=O)[O-])c1	5.8	24.1	.	0.2	.	.
O=C(O)COCC(=O)N1CCCN(c2ccc(C(F)(F)F)cn2)CC1	4.9	2.3	.	-0.4	.	.
COc1ccc(OC)c(/C=C2\Oc3cc(OCC(=O)N4CCC(C(=O)O)CC4)ccc3C2=O)c1	-36.3	15.5	6.5	42.4*	22.1*	.	IDE inh confirm=65.3*;HEK293 tox=8.1;ARFGAP1 inh conf=48.1*
COc1cccc(-c2cnc3c(NC(C)=O)cc(-c4cccc(C(=O)NCCN(C)C)c4)cn23)c1	.	9.5	.	44.3*	.	.	ARFGAP1 inh conf=17.6
COc1cccc(-c2onc3ccc(C(=O)/C=C/N(C)C)cc23)c1	-10.8	35.5*	-12.7	1.8	0.2	51.3*
Cc1ccc(S(=O)(=O)N/N=C\c2cn(CC(N)=O)c3ccccc23)cc1C	-2.7	-0.8	5.5	0.0	1.4	.
CC1CCN(C(=O)c2[nH]cnc2C(=O)N[C@@H](C)C(=O)OCc2ccccc2)CC1	0.8	24.9*	15.6	-9.9	2.8	2.4
O=C(NCC1CCN(C(=O)C(=O)c2cc3ccccc3o2)CC1)c1ccc2c(c1)OCO2	.	-4.0	.	10.4	.	.
Cc1cccc2sc(N(CCCN(C)C)C(=O)COc3ccc(Cl)cc3)nc12	15.6	13.9	-75.5	8.1	5.9	.
O=C1NCCOc2ccccc21	.	-2.5	.	-15.4	.	.
CC(C)CC(=O)NC(=S)Nc1ccc(NC(=O)c2cccs2)cc1	6.5	25.4*	-4.3	5.7	4.2	4.3
CCN1C[C@@H]2[C@@H]3C(=O)N(Cc4ccccc4)C(=O)[C@@H]3[C@](Cc3ccccc3)(C1=O)N2C(=O)c1ccc(Cl)cc1	3.4	56.5*	.	7.5	.	1.1
COc1cc(C(C#N)N2CCC(c3ccccc3)=N2)ccc1O (configuration not stated)	-2.0	-11.9	-7.2	27.0*	0.3	.	ARFGAP1 inh conf=-3.5
Cc1ccc(NC(=O)C(OC(=O)c2ccc(NC(N)=O)cc2)c2ccccc2)cc1Cl (configuration not stated)	0.8	27.5*	-23.8	10.6	1.9	19.4
CC1=NN(c2ccc(Cl)cc2)C(=O)/C1=C\c1cccn1-c1ccc(S(N)(=O)=O)cc1	4.2	-14.3	18.0	0.8	0.1	.
SMILES	IDE cell activ	ASAP1 inh	PREPL inh	ARFGAP1 inhibitor	IDE cell inh	ASAP1 GAP conf	others
COC(=O)c1cccc(NC(=O)CCc2c(C)noc2C)c1	0.0	11.8	0.7	-7.5	-1.6	.
CN(C(=O)COC(=O)c1cccc(S(=O)(=O)N2CCCCC2)c1)C1CCS(=O)(=O)C1 (configuration not stated)	-2.0	-1.3	-3.0	0.1	-2.1	.
COc1ccc(COC(=O)c2ccc(Cl)c(S(=O)(=O)N3CC(C)OC(C)C3)c2)cc1 (configuration not stated)	2.4	4.9	-0.2	7.3	2.2	.
Cc1occc1-c1nnc(SCC(=O)NCc2cccs2)n1-c1ccc(F)cc1	-2.0	26.3*	22.5	-3.6	10.2	5.7
Clc1ccc(-n2ncc3c(NCC4CCCO4)ncnc32)cc1 (configuration not stated)	1.9	-1.0	6.4	-2.7	6.6	.
O=C(COC(=O)C1CC2CCCC(C1)C2=O)NC1CCCCC1 (configuration not stated)	2.2	25.8*	-1.9	7.2	-0.8	-2.7
Clc1ccc(CN2CCN(c3ncc(Cc4ccccc4)cn3)CC2)c(Cl)c1	.	0.8	.	-2.5	.	.
O=C(N/N=C/c1c(O)ccc2ccccc12)c1cccc(C(F)(F)F)c1	-132.1	26.5*	21.4	8.4	180.3*	24.4	IDE inh confirm=137.4*;HEK293 tox=114.5*
Cc1cc(C)cc(NC(=O)CSc2nc(CSc3ccc(Cl)cc3)cc(=O)[nH]2)c1	6.0	26.2*	-4.2	11.2	-1.8	-3.6
O=C(Oc1ccc(Br)cc1)C1CCN(C2=NS(=O)(=O)c3ccccc32)CC1	0.4	24.7*	.	0.3	.	4.6
C=CCNC(=S)N(C)[C@H]1C[C@H]2c3[nH]c4c(-c5ccccc5)cccc4c3CCN2C(=O)[C@H]1[C@H](C)O	.	4.6	.	-2.5	.	.
COCC1CN(CCc2ccc(F)cc2)S(=O)(=O)c2c(OCCN3C(=O)[C@@H]4[C@H](C3=O)[C@@H]3C=C[C@H]4C3)cccc2O1 (some centres not stated)	.	-2.8	.	-7.8	.	.
CC(C)Oc1ccc(CCC(=O)N/N=C/c2ccc3c(c2)OCO3)cc1	4.3	0.6	38.1	31.6*	1.8	.	ARFGAP1 inh conf=-1.3
O=C(O)CC1(CC(=O)Nc2cc3ccccc3cn2)CCCCC1	.	3.9	0.3	11.7	1.1	.
CCOc1ccc(C(=O)Nc2cccc(-c3cc4ccccc4oc3=O)c2)cc1[N+](=O)[O-]	2.7	25.9*	0.2	42.4*	11.7	36.8*	ARFGAP1 inh conf=46.4*
O=S1(=O)N[C@H](Cc2ccccc2)COc2cc(F)ccc21	.	8.8	.	-1.5	.	.
C=CCN(c1ccccc1OC)S(=O)(=O)c1cccc(C(=O)OCC(=O)N2CCOCC2)c1	5.2	76.5*	0.6	-3.9	-3.8	6.0
Fc1ccc(Nc2nc(-c3ccncc3)nc3ccccc23)cc1F	-1.2	37.8*	1.5	6.2	5.6	35.6*

Source: PubChem (The Scripps Research Institute Molecular Screening Center)
